The source of these data is ChEMBL document CHEMBL1137987, “O-alkoxyamidine prodrugs of furamidine: in vitro transport and microsomal metabolism as indicators of in vivo efficacy in a mouse model of Trypanosoma brucei rhodesiense infection” (J Med Chem, 2004).

Some results are limits rather than exact numbers.

Data set [1] has as its system Mus musculus. As to the kind of experiment: In vivo effect on average days of survival was measured upon oral dose at 400 mg/kg in STIB900 mouse model. It counts as functional. A digest of the protocol: (§1)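 Mice infected with T. b. rhodesiense STIB900 got four daily doses: intraperitoneal for the parent amidine (4 × 10 mg/kg), oral for the prodrugs (4 × 25, 4 × 50 or 4 × 100 mg/kg/day). Read-out is mean days of survival per group, followed to 60 days.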

Data set [2] relates to Trypanosoma brucei rhodesiense. As to the kind of experiment: In vitro inhibitory activity against Trypanosoma brucei rhodesiense evaluated in vitro.
The subject of data set [3] is Mus musculus. Nature of the data set: In vivo effect (cures) determined by number of mice that survived (2) and are parasite free (4) for 60 days upon oral dose, observed in STIB900 mouse model.
Data set [4] relates to Caco-2. As to the kind of experiment: Apparent permeability determined across the Caco-2 cell monolayers in both apical (AP) to basolateral (BL) directions. It counts as functional, cell-based. As to conditions: Homo sapiens. A general note: Caco-2 monolayers are a common model of the intestinal barrier.
For data set [5], the system named is Caco-2. As to the kind of experiment: Apparent permeability determined across the Caco-2 cell monolayers in both basolateral (BL) to apical (AP) directions. It counts as functional, cell-based. As to conditions: Homo sapiens.
The nature of data set [6]: Half-life in human liver microsomes was determined. It counts as ADME, Microsome. A digest of the protocol:
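Substrate at 10 µM final (from 5 mM methanol stocks) in 100 mM potassium phosphate pH 7.4 with 0.2 mg/mL pooled human liver microsomes. Preincubated 5 min, then started with 1 mM NADPH. Samples taken at 0–90 min, quenched with acetonitrile on ice, centrifuged, and supernatant analysed by HPLC-UV or LC-MS. Half-life from substrate loss.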
(Microsomes from liver hold many membrane-bound enzymes, among them those of drug oxidation.)

For data set [7], the system named is Mus musculus. As to the kind of experiment: In vivo effect on average days of survival was measured upon oral dose at 100 mg/kg in STIB900 mouse model. It counts as functional. The method in brief: as §1
In data set [8] the test system is Mus musculus. As to the kind of experiment: In vivo effect on average days of survival was measured upon oral dose at 200 mg/kg in STIB900 mouse model. It counts as functional. The method in brief: as §1
For data set [9], the system named is Mus musculus. Nature of the data set: In vivo effect (cures) determined by number of mice that survived (1) and are parasite free (4) for 60 days upon oral dose, observed in STIB900 mouse model.
Data set [10] relates to Mus musculus. As to the kind of experiment: In vivo effect (cures) determined by number of mice that survived (4) and are parasite free (4) for 60 days upon oral dose, observed in STIB900 mouse model.
Data set [11] has as its system Mus musculus. As to the kind of experiment: In vivo effect (cures) determined by number of mice that survived (0) and are parasite free (8) for 60 days upon intraperitoneal dose, observed in STIB900 mouse model. Format: functional. A digest of the protocol:
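T. b. rhodesiense STIB900 acute infection in mice, 4 mice per group (8 in one group). Four daily doses (4 × mg/kg/day); the parent amidine was given intraperitoneally and the prodrugs orally. A cure is a mouse surviving and parasite-free at 60 days, reported as cured/treated.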

For data set [12], the system named is Mus musculus. As to the kind of experiment: In vivo effect on average days of survival was measured upon intraperitoneal dose at 40 mg/kg in STIB900 mouse model. It counts as functional. A digest of the protocol:
as §1

For `CC(C)ONC(=N)c1ccc(-c2ccc(-c3ccc(C(=N)NOC(C)C)cc3)o2)cc1`, in the data set on Mus musculus [1], the Survival days is reported as 48. It took 12.6 µM to reach half-maximal inhibition in [2] (IC50). In addition, in the data set on Mus musculus [3], the Dose worked out at 400 mg/kg.

Take `CCCCONC(=N)c1ccc(-c2ccc(-c3ccc(C(=N)NOCCCC)cc3)o2)cc1`: the Survival days in the data set on Mus musculus [1] worked out at 9. In addition, in [2], the IC50 (usually the concentration that gives 50% inhibition) was 1.9 µM.

For `CONC(=N)c1ccc(-c2ccc(-c3ccc(C(=N)NOC)cc3)o2)cc1` [PAFURAMIDINE], the Papp came to 6.04e-05 with Caco-2 [4] and 3.75e-05 in the data set with Caco-2 [5]. Also, the half-life (as a rule, how long it takes for the measured level to halve) in [6] turned out to be 4.16 min. Besides, the Survival days in the data set on Mus musculus [7], in the data set on Mus musculus [8] and with Mus musculus [1] was above 60 each time. In addition, in [2], 14.6 µM corresponded to half-maximal inhibition (IC50). For the same compound, the Dose in the data set on Mus musculus [9] worked out at 100 mg/kg; in the data set on Mus musculus [3] it was 200 mg/kg; with Mus musculus [10] it was 400 mg/kg.

Consider `CCONC(=N)c1ccc(-c2ccc(-c3ccc(C(=N)NOCC)cc3)o2)cc1`, for which the Papp with Caco-2 [4] came to 5.9e-06; in the data set on Caco-2 [5], 3.7e-06. In addition, the half-life in data set [6] worked out at 32 min. The Survival days with Mus musculus [7] is recorded as 32; with Mus musculus [1], above 60. In data set [2], the IC50 is 0.645 µM. The Dose with Mus musculus [10] was 400 mg/kg.

The compound `N=C(NO)c1ccc(-c2ccc(-c3ccc(/C(N)=N\O)cc3)o2)cc1` had a Survival days in the data set with Mus musculus [1] of 50. In [2], the IC50 is 66.4 µM.

On to `N=C(N)c1ccc(-c2ccc(-c3ccc(C(=N)N)cc3)o2)cc1` [FURAMIDINE], for which the Papp in the data set with Caco-2 [4] came to 3.8e-07; in the data set with Caco-2 [5], 8.5e-07. In addition, the Dose in the data set with Mus musculus [11] amounted to 40 mg/kg. In addition, in the data set on Mus musculus [12], the Survival days is listed as above 46. In addition, it took 0.0045 µM to reach half-maximal inhibition in data set [2] (IC50).

For `CCCCCCONC(=N)c1ccc(-c2ccc(-c3ccc(C(=N)NOCCCCCC)cc3)o2)cc1`, the Survival days in the data set with Mus musculus [1] is on record as 6. For the same compound, the IC50 in [2] worked out at 5.7 µM.

`CCCONC(=N)c1ccc(-c2ccc(-c3ccc(C(=N)NOCCC)cc3)o2)cc1`: in data set [6], the half-life came to 60 min. The Survival days with Mus musculus [1] is reported as above 47.5. This compound also registered an IC50 in data set [2] of 0.472 µM. Moreover, in the data set with Mus musculus [9], the Dose is 400 mg/kg.
